Experimental data published in publication PMC3703767 (Virology, 2008).

Columns and labels:
[1] = tested on: Hu/NoV/GII.4/CN3050/1998/USA 5′ ORF1 sequence; experiment: Luciferase reporter assay, CN3050 leader; format: biochemical, human norovirus
Method in brief: (§1)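 In vitro translation in nuclease-treated rabbit reticulocyte lysate. The target 5′-end leader sits upstream of firefly luciferase; RNA is T7-transcribed from NotI-cut plasmid (1 nM final). Test compound is added at 0.01–83 μM final, and reactions run 75 min at 37 °C, then are chilled on ice. Percent inhibition is calculated from luciferase signal versus no-compound reaction. Each assay was run at least twice, by two investigators in separate labs.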

[2] = tested on: Laboratory variant 3 5′ ORF1 sequence; experiment: Luciferase reporter assay, Laboratory variant 3 leader; format: biochemical
Method in brief: as §1

[3] = tested on: Bo/NoV/GIII.1/Jena/1998/DEU 5′ ORF1 sequence; experiment: Luciferase reporter assay, Jena bovine norovirus leader; format: biochemical
Method in brief: as §1

[4] = tested on: Hu/No.V/GII.4/Lordsdale/1993/UK 5′ ORF1 sequence; experiment: Luciferase reporter assay, Lordsdale leader; format: biochemical, human norovirus
Method in brief: as §1

[5] = tested on: Hu/NoV/GI.6/WUG1/2000/JP 5′ ORF1 sequence; experiment: Luciferase reporter assay, WUG1 leader; format: biochemical, human norovirus; conditions: target with 1 mismatch to Noro 1.1; luciferase signal
Method in brief: as §1

[6] = tested on: Norwalk virus replicon in HG23 cells; experiment: PMO inhibition of norovirus protein expression in replicon cell line HG23; format: cell-based; conditions: 16 μM, 5-day incubation, immunofluorescence
Method in brief: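 HG23 cells (Huh-7-derived Norwalk replicon line, DMEM/10% FBS/0.25 mg/ml neomycin) received 16 μM unconjugated morpholino by nucleofection (solution L, program A020). A total of 2×10^6 cells were seeded and incubated 5 days at 37 °C. Cells were then fixed in ice-cold methanol and analysed by immunofluorescence with guinea pig antisera against Norwalk VP1 and RdRP.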

[7] = tested on: Hu/NoV/GI.2/Southampton/1991/UK 5′ ORF1 sequence; experiment: Luciferase reporter assay, Southampton leader; format: biochemical, human norovirus; conditions: target with 0 mismatches to Noro 1.1; luciferase signal
Method in brief: as §1

[8] = tested on: Norwalk virus replicon in HG23 cells; experiment: Norwalk virus RNA in replicon-bearing HG23 cells; format: cell-based; conditions: 16 μM, quantitative real-time RT-PCR, data not shown
Method in brief: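 HG23 replicon cells were electroporated with 16 μM test compound and incubated 5 days at 37 °C. Replicon RNA in treated and untreated cells was then quantified by single-step real-time RT-PCR with a standard curve in each run. Cycling: 45 °C 30 min, 95 °C 10 min, then 45 cycles of 95 °C 30 s, 50 °C 1 min, 72 °C 30 s.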

[9] = tested on: Laboratory variant 1 5′ ORF1 sequence; experiment: Luciferase reporter assay, Laboratory variant 1 leader; format: biochemical
Method in brief: as §1

[10] = tested on: Hu/NoV/GII.12/CN2753/1998/USA 5′ ORF1 sequence; experiment: Luciferase reporter assay, CN2753 leader; format: biochemical, human norovirus; conditions: target with 2 mismatches to Noro 1.1; luciferase signal
Method in brief: as §1

[11] = tested on: Hu/NoV/GI.1/Norwalk virus/1968/US 5′ ORF1 sequence; experiment: Luciferase reporter assay, Norwalk leader; format: biochemical, human norovirus; conditions: target with 1 mismatch to Noro 1.1; luciferase signal
Method in brief: as §1

[12] = tested on: Laboratory variant 2 5′ ORF1 sequence; experiment: Luciferase reporter assay, Laboratory variant 2 leader; format: biochemical
Method in brief: as §1

[13] = tested on: MNV-1; experiment: Mouse norovirus PPMO inhibition assay in RAW264.7 cells; format: cell-based, murine norovirus
Method in brief: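 RAW264.7 cells (2×10^5/well) were seeded and incubated overnight, then rinsed and exposed 4 h to test compound in plain DMEM (8 replicate wells). They were rinsed again and infected with MNV-1.CW1 for 2 h at 37 °C, then kept 3 days at 37 °C. Wells were formalin-fixed and stained with crystal violet; methanol-eluted stain was read at A570. Variants used fixed compound with 10-fold virus dilutions (20–2×10^5 PFU/well), or 1.25–80 μM compound with 2×10^4 PFU/well. % lysis = ([treated]−[treated+infected])/[treated]×100.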

[14] = target with 6 mismatches to Noro 1.1, luciferase signal

CGACGCCATCATCATTCAC [Noro 1.1]
inhibition of translation achieved ([1]; GII.4 variant): 100% | Outcome of in vitro assay ([1]; target with 3 mismatches to Noro 1.1, luciferase signal): Inhibition (Inhibition defined as > 60% reduction of protein synthesis, as defined by luciferase signal.) | inhibition of translation ([2]; LabVar3, 6 nucleotide differences, data not shown): completely failed to inhibit translation | Outcome of in vitro assay [2, 14]: No inhibition | maximal inhibition achieved ([3]; range of concentrations tested, 0.01 to 83 μM): ≤ 57% | Outcome of in vitro assay [3, 14]: No inhibition | inhibition of translation achieved ([4]; GII.4 variant): 100% | Outcome of in vitro assay ([4]; target with 2 mismatches to Noro 1.1, luciferase signal): Inhibition (Inhibition defined as > 60% reduction of protein synthesis, as defined by luciferase signal.) | Outcome of in vitro assay [5]: Inhibition (Inhibition defined as > 60% reduction of protein synthesis, as defined by luciferase signal.) | Norwalk virus protein translation in HG23 cells [6]: effectively inhibited norovirus protein translation | Outcome of in vitro assay [7]: Inhibition (Inhibition defined as > 60% reduction of protein synthesis, as defined by luciferase signal.) | Norwalk virus RNA level [8]: did not see a significant reduction in RNA | inhibition of translation ([9]; LabVar 1, 4 nucleotide changes): less efficiently | Outcome of in vitro assay ([9]; target with 4 mismatches to Noro 1.1, luciferase signal): Inhibition (Inhibition defined as > 60% reduction of protein synthesis, as defined by luciferase signal.) | Outcome of in vitro assay [10]: Inhibition (Inhibition defined as > 60% reduction of protein synthesis, as defined by luciferase signal.) | Outcome of in vitro assay [11]: Inhibition (Inhibition defined as > 60% reduction of protein synthesis, as defined by luciferase signal.) | inhibition of translation ([12]; LabVar 2, 5 nucleotide changes): less efficiently | Outcome of in vitro assay ([12]; target with 5 mismatches to Noro 1.1, luciferase signal): Inhibition (Inhibition defined as > 60% reduction of protein synthesis, as defined by luciferase signal.)

CGCAGAAGATGGCGTTGCCATCCTC [PPMO C]
effectiveness in inhibiting viral replication ([13]; 20 μM PPMO, 2 × 10^4 PFU/well MNV-1): 70% | maximal dose of MNV-1 inhibited ([13]; PPMO C 80 μM, MNV-1 20 to 2 × 10^5 PFU/well, 8 replicates): up to 2 × 10^5 PFU

CGTTGCCATCCTCATTTCAC [PPMO B]
dose of MNV-1 whose replication is completely inhibited ([13]; PPMO B 20 μM, MNV-1 20 to 2 × 10^5 PFU/well, 8 replicates): 2 × 10^3 PFU
